Experimental data from publication PMC6477682 (Journal of the American Chemical Society, 2018).

Tests used:
[1] = system: S. aureus; assay: Photoinactivation; format: cell-based, Staphylococcus aureus; settings: at 1 µM and 2 µM, with and without photoirradiation (Figure 4c)
[2] = system: LOS- A. baumannii cells; assay: Photoinactivation of LOS- A. baumannii; format: cell-based, Acinetobacter baumannii; settings: at the same concentrations, with and without photoirradiation (Figure 5c)
Summary of the method: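 AB5075-derived LOS− strain grown to OD600~0.7, washed, diluted in PBS (pH 7.4) to ~1×10^8 cfu/mL, incubated 15 min with eosin-conjugated peptide (2 µM) or controls. Half the suspension irradiated 15 min with blue light (120 W lamp, fluorescein filter, 20X objective); the other half kept dark. Plated on LB agar + 10 µg/mL polymyxin b, 24 h. Killing from colony counts vs untreated PBS control; mean of two trials.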

O=C1OC2(c3ccccc31)c1cc(Br)c(O)c(Br)c1Oc1c2cc(Br)c(O)c1Br [eosin]
S. aureus cell death, controls [1]: did not elicit cell death
LOS- A. baumannii cell death, controls [2]: did not elicit A. baumannii cell death
